Laboratory results reported in ChEMBL document CHEMBL1153560, “In vitro activities of doripenem and six comparator drugs against 423 aerobic and anaerobic bacterial isolates from infected diabetic foot wounds” (2008).

What was measured:
Format in all cases: functional
[1] = test system: Corynebacterium minutissimum; experiment: Antibacterial activity against Corynebacterium minutissimum isolated from patient with diabetic foot infection after 48 hrs by broth microdilution method
Procedure, shortened: (§1)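 Isolates were subcultured on Trypticase soy blood agar. Broth microdilution used cation-adjusted Mueller-Hinton broth with lysed horse blood, in-house trays of twofold drug dilutions stored at −70°C. Colonies from overnight growth gave a final inoculum of about 5 × 10^5 CFU/ml. Trays were read after 18 to 24 h at 37°C, up to 48 h for some strains.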

[2] = test system: Corynebacterium amycolatum; experiment: Antibacterial activity against Corynebacterium amycolatum isolated from patient with diabetic foot infection assessed as percent resistant isolates after 48 hrs by broth microdilution method
Procedure, shortened: (§2)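 Isolates subcultured on Trypticase soy blood agar. Broth microdilution in cation-adjusted Mueller-Hinton broth with lysed horse blood, using in-house twofold dilution trays stored at −70°C. Inoculum from overnight colonies at about 5 × 10^5 CFU/ml final. Read after 18 to 24 h at 37°C, up to 48 h for some Corynebacterium strains.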

[3] = test system: Clostridium malenominatum; experiment: Antibacterial activity against Clostridium malenominatum isolated from patient with diabetic foot infection assessed as percent resistant isolates after 44 to 48 hrs by agar dilution method
Procedure, shortened: (§3)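 Agar dilution per CLSI M11-A7. Twofold drug dilutions made on the test day and added to molten agar. Replicator-applied inoculum of 10^5 CFU/spot. Drug-free control plates inoculated before and after each drug set. Incubation at 37°C for 44 to 48 h, anaerobic chamber. MIC taken as the lowest concentration giving no growth or a marked change in growth versus controls.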

[4] = test system: Clostridium malenominatum; experiment: Antibacterial activity against Clostridium malenominatum isolated from patient with diabetic foot infection after 44 to 48 hrs by agar dilution method
Procedure, shortened: (§4)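 CLSI M11-A7 agar dilution: serial twofold drug dilutions made on the test day and added to molten agar. Spots of 10^5 CFU were applied by replicator, with drug-free control plates inoculated before and after each set. Incubation was 44 to 48 h at 37°C in an anaerobic chamber. MIC was the lowest concentration giving no growth or a marked change in growth versus controls.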

[5] = test system: Corynebacterium urealyticum; experiment: Antibacterial activity against Corynebacterium urealyticum isolated from patient with diabetic foot infection assessed as percent resistant isolates after 48 hrs by broth microdilution method; procedure, shortened: as §2
[6] = test system: Bacteroides thetaiotaomicron; experiment: Antibacterial activity against Bacteroides thetaiotaomicron isolated from patient with diabetic foot infection after 44 to 48 hrs by agar dilution method; procedure, shortened: as §4
Clostridium perfringens = experiment: Antibacterial activity against Clostridium perfringens isolated from patient with diabetic foot infection after 44 to 48 hrs by agar dilution method; procedure, shortened: as §3
[7] = test system: Staphylococcus lugdunensis; experiment: Antibacterial activity against Staphylococcus lugdunensis isolated from patient with diabetic foot infection assessed as percent resistant isolates after 18 to 24 hrs by broth microdilution method
Procedure, shortened: (§5)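 Aerobes subcultured on Trypticase soy blood agar, then broth microdilution in cation-adjusted Mueller-Hinton broth. Trays prepared in-house with twofold dilutions and stored at −70°C. Overnight colonies suspended to about 5 × 10^5 CFU/ml final. Read after 18 to 24 h at 37°C. QC strains included S. aureus ATCC 29213 and E. coli ATCC 25922.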

Bacteroides uniformis [8] = experiment: Antibacterial activity against Bacteroides uniformis isolated from patient with diabetic foot infection assessed as percent resistant isolates after 44 to 48 hrs by agar dilution method; procedure, shortened: as §3
Enterobacter cloacae = experiment: Antibacterial activity against Enterobacter cloacae isolated from patient with diabetic foot infection assessed as percent resistant isolates after 18 to 24 hrs by broth microdilution method; procedure, shortened: as §5
Staphylococcus aureus = experiment: Antibacterial activity against methicillin-sensitive Staphylococcus aureus isolated from patient with diabetic foot infection after 18 to 24 hrs by broth microdilution method
Procedure, shortened: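 Subcultured on Trypticase soy blood agar, then broth microdilution in cation-adjusted Mueller-Hinton broth. Trays were made in-house with serial twofold drug dilutions and stored at −70°C. Inoculum was colonies from overnight growth, final approximately 5 × 10^5 CFU/ml. MIC was read after 18 to 24 h at 37°C. QC strains: S. aureus ATCC 29213 and E. coli ATCC 25922.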

Parabacteroides merdae = experiment: Antibacterial activity against Parabacteroides merdae isolated from patient with diabetic foot infection after 44 to 48 hrs by agar dilution method; procedure, shortened: as §4
Bacteroides uniformis [9] = experiment: Antibacterial activity against Bacteroides uniformis isolated from patient with diabetic foot infection after 44 to 48 hrs by agar dilution method; procedure, shortened: as §4
Finegoldia magna = experiment: Antibacterial activity against Finegoldia magna isolated from patient with diabetic foot infection after 44 to 48 hrs by agar dilution method; procedure, shortened: as §4
Porphyromonas somerae = experiment: Antibacterial activity against Porphyromonas somerae isolated from patient with diabetic foot infection after 44 to 48 hrs by agar dilution method; procedure, shortened: as §4
Proteus mirabilis [10] = experiment: Antibacterial activity against Proteus mirabilis isolated from patient with diabetic foot infection after 18 to 24 hrs by broth microdilution method
Procedure, shortened: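 Isolates were subcultured on Trypticase soy blood agar and tested by broth microdilution in cation-adjusted Mueller-Hinton broth. In-house trays of twofold drug dilutions were stored at −70°C. Overnight colonies gave a final inoculum of about 5 × 10^5 CFU/ml. Plates were read after 18 to 24 h at 37°C.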

[11] = test system: Corynebacterium urealyticum; experiment: Antibacterial activity against Corynebacterium urealyticum isolated from patient with diabetic foot infection after 48 hrs by broth microdilution method; procedure, shortened: as §1
Anaerococcus prevotii = experiment: Antibacterial activity against Anaerococcus prevotii isolated from patient with diabetic foot infection assessed as percent resistant isolates after 44 to 48 hrs by agar dilution method; procedure, shortened: as §3
Lacrimispora sphenoides [12] = experiment: Antibacterial activity against Clostridium sphenoides isolated from patient with diabetic foot infection after 44 to 48 hrs by agar dilution method; procedure, shortened: as §4
Corynebacterium accolens = experiment: Antibacterial activity against Corynebacterium accolens isolated from patient with diabetic foot infection after 48 hrs by broth microdilution method; procedure, shortened: as §1
[Clostridium] innocuum = Antibacterial activity against Clostridium innocuum isolated from patient with diabetic foot infection assessed as percent resistant isolates after 44 to 48 hrs by agar dilution method; procedure, shortened: as §3
Klebsiella aerogenes = experiment: Antibacterial activity against Enterobacter aerogenes isolated from patient with diabetic foot infection assessed as percent resistant isolates after 18 to 24 hrs by broth microdilution method; procedure, shortened: as §5
Proteus mirabilis [13] = experiment: Antibacterial activity against Proteus mirabilis isolated from patient with diabetic foot infection assessed as percent resistant isolates after 18 to 24 hrs by broth microdilution method; procedure, shortened: as §5
Anaerococcus tetradius = experiment: Antibacterial activity against Anaerococcus tetradius isolated from patient with diabetic foot infection after 44 to 48 hrs by agar dilution method; procedure, shortened: as §4
Bacteroides ovatus = experiment: Antibacterial activity against Bacteroides ovatus isolated from patient with diabetic foot infection assessed as percent resistant isolates after 44 to 48 hrs by agar dilution method; procedure, shortened: as §3
Lacrimispora sphenoides [14] = experiment: Antibacterial activity against Clostridium sphenoides isolated from patient with diabetic foot infection assessed as percent resistant isolates after 44 to 48 hrs by agar dilution method; procedure, shortened: as §3
Bacteroides fragilis = experiment: Antibacterial activity against Bacteroides fragilis isolated from patient with diabetic foot infection after 44 to 48 hrs by agar dilution method; procedure, shortened: as §4

C[C@@H](O)[C@H]1C(=O)N2C(C(=O)O)=C(S[C@@H]3CN[C@H](C(=O)N(C)C)C3)[C@H](C)[C@H]12 [MEROPENEM]
0.03 µg/mL: MIC50 (Anaerococcus tetradius)
0.125 µg/mL: MIC90 (Staphylococcus aureus) | MIC90 (Finegoldia magna) | MIC90 (Proteus mirabilis [10]) | MIC50 (Corynebacterium accolens) | MIC90 (Anaerococcus tetradius) | MIC50 (Bacteroides fragilis)
0.06 µg/mL: MIC50 [4] | MIC50 (Staphylococcus aureus) | MIC50 (Finegoldia magna) | MIC50 (Proteus mirabilis [10]) | MIC50 (Lacrimispora sphenoides [12])
1 µg/mL: MIC50 [1] | MIC90 [4] | MIC90 [6] | MIC90 (Parabacteroides merdae) | MIC90 (Bacteroides uniformis [9]) | MIC50 [11] | MIC90 (Lacrimispora sphenoides [12])
0.25 µg/mL: MIC50 [6] | MIC50 (Parabacteroides merdae) | MIC50 (Bacteroides uniformis [9]) | MIC90 (Corynebacterium accolens) | MIC90 (Bacteroides fragilis)
20%: Activity [5]
0%: Activity [3] | Activity [7] | Activity (Bacteroides uniformis [8]) | Activity (Enterobacter cloacae) | Activity (Anaerococcus prevotii) | Activity ([Clostridium] innocuum) | Activity (Klebsiella aerogenes) | Activity (Proteus mirabilis [13]) | Activity (Bacteroides ovatus) | Activity (Lacrimispora sphenoides [14])
≤ 0.015 µg/mL: MIC50 (Clostridium perfringens) | MIC90 (Clostridium perfringens) | MIC50 (Porphyromonas somerae) | MIC90 (Porphyromonas somerae)
7%: Activity [2]
16 µg/mL: MIC90 [1] | MIC90 [11]
